What was measured:
Type in all cases: functional
CAKI-1 [1] = experiment: Cytotoxicity against human CAKI-1 cells assessed as cell growth at 10 uM after 48 hrs by SRB assay; details: CAKI-1, 48 h, read-out: Activity
M14 = experiment: Cytotoxicity against human M14 cells assessed as growth inhibition after 48 hrs by SRB assay; details: for GI50 / TGI / LC50: M14, 48 h
Summary of the method: (§1)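 NCI 60-cell-line five-dose screen at […]. Drug exposure was 48 h, followed by sulforhodamine B protein staining. GI50, TGI and LC50 were calculated against a time-zero control and untreated plates, with dose–response curves plotted from log10 concentration.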

SNB-75 = experiment: Cytotoxicity against human SNB75 cells assessed as growth inhibition after 48 hrs by SRB assay; details: for GI50 / TGI / LC50: SNB-75, 48 h
Summary of the method: (§2)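 NCI 60-cell-line screen, two stages. Five-dose testing at […]. Cellular protein measured by sulforhodamine B colorimetry after 48 h drug exposure. A time-zero control and drug-free plates are used to derive GI50, TGI and LC50 from dose-response curves plotted as log10 concentration per cell line.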

UO-31 = experiment: (§3) Cytotoxicity against human UO31 cells assessed as growth inhibition after 48 hrs by SRB assay; summary of the method: as §2
[2] = as §3; details: UO-31, 48 h; summary of the method: as §2
HOP-62 = experiment: Cytotoxicity against human HOP62 cells assessed as growth inhibition after 48 hrs by SRB assay; details: for GI50 / TGI / LC50 (concentration killing 50% of cells relative to time zero): HOP-62, 48 h; summary of the method: as §1
ACHN = experiment: Cytotoxicity against human ACHN cells assessed as growth inhibition after 48 hrs by SRB assay; details: for CC50: read-out: LC50 (the source's name); summary of the method: as §1
TK-10 = experiment: Cytotoxicity against human TK10 cells assessed as growth inhibition after 48 hrs by SRB assay; details: for GI50 / TGI / LC50: TK-10, 48 h; summary of the method: as §2
CAKI-1 [3] = experiment: Cytotoxicity against human CAKI-1 cells assessed as growth inhibition after 48 hrs by SRB assay; summary of the method: as §1
Hs-578T = experiment: (§4) Cytotoxicity against human Hs578T cells assessed as growth inhibition after 48 hrs by SRB assay; summary of the method: as §1
[4] = as §4; details: Hs-578T; for CC50: read-out: LC50 (the source's name); summary of the method: as §1
SK-MEL-2 = experiment: Cytotoxicity against human SK-MEL-2 cells assessed as growth inhibition after 48 hrs by SRB assay; details: for GI50 / TGI / LC50 (50% lethal concentration): SK-MEL-2, 48 h
Summary of the method: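 NCI 60-cell-line screen, five-dose stage: each cell line exposed for 48 h to five concentrations spanning five log steps; cellular protein measured by sulforhodamine B colorimetry. A time-zero cell control and plates without drug are used to derive GI50, TGI and LC50 from log-concentration dose-response curves.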

BT-549 = experiment: Cytotoxicity against human BT549 cells assessed as growth inhibition after 48 hrs by SRB assay; details: for GI50 / TGI / LC50 (concentration killing 50% of cells): BT-549, 48 h; summary of the method: as §1
HOP-92 = experiment: Cytotoxicity against human HOP92 cells assessed as growth inhibition after 48 hrs by SRB assay; details: for GI50 / TGI / CC50: HOP-92, 48 h; for CC50: read-out: LC50 (the source's name); summary of the method: as §1

O=C1c2ccccc2C(=O)c2c1ccc1[nH]c(=S)[nH]c21
growth at 10 µM (CAKI-1 [1]): 91.2%

CN(C)CCCSc1nc2ccc3c(c2[nH]1)C(=O)c1ccccc1C3=O
growth inhibition (GI) (M14): Dose-dependent effect
GI50 (M14): 7.05 µM
TGI (M14): 20.7 µM
growth at 10 µM (CAKI-1 [1]): -14.9%
growth inhibition (GI) (SNB-75): Dose-dependent effect
GI50 (SNB-75): < 0.01 µM
TGI (SNB-75): < 0.01 µM
growth inhibition (GI) (UO-31): Dose-dependent effect
GI50 [2]: 564 nM
TGI [2]: 11.7 µM
growth inhibition (GI) (HOP-62): Dose-dependent effect
GI50 (HOP-62): 5.9 µM
TGI (HOP-62): 21.2 µM
GI50 (ACHN): 1740 nM
TGI (ACHN): 15 µM
growth inhibition (GI) (ACHN): Dose-dependent effect
CC50 (ACHN): 38.7 µM
growth inhibition (GI) (TK-10): Dose-dependent effect
GI50 (TK-10): 1.37 µM
TGI (TK-10): 13.5 µM
growth inhibition (GI) (CAKI-1 [3]): Dose-dependent effect
GI50 (CAKI-1 [3]; CAKI-1, 48 h): 822 nM
TGI (CAKI-1 [3]; CAKI-1, 48 h): 11 µM
growth inhibition (GI) (Hs-578T): Dose-dependent effect
GI50 [4]: 4.84 µM
TGI [4]: 22.9 µM
CC50 [4]: 65 µM
growth inhibition (GI) (SK-MEL-2): Dose-dependent effect
GI50 (SK-MEL-2): 13.3 µM
TGI (SK-MEL-2): 26.3 µM
growth inhibition (GI) (BT-549): Dose-dependent effect
GI50 (BT-549): 9.13 µM
TGI (BT-549): 21.8 µM

CCSc1nc2ccc3c(c2[nH]1)C(=O)c1ccccc1C3=O
growth inhibition (GI) (M14): Dose-dependent effect
GI50 (M14): 5.62 µM
LC50 (M14): > 100 µM
TGI (M14): > 100 µM
growth at 10 µM (CAKI-1 [1]): -8.01%
growth inhibition (GI) (SNB-75): Dose-dependent effect
GI50 (SNB-75): 10.1 µM
LC50 (SNB-75): > 100 µM
TGI (SNB-75): 84.9 µM
growth inhibition (GI) (UO-31): Dose-dependent effect
GI50 [2]: 3310 nM
LC50 [2]: > 100 µM
TGI [2]: > 100 µM
growth inhibition (GI) (HOP-62): Dose-dependent effect
GI50 (HOP-62): 25.9 µM
LC50 (concentration killing 50% of cells relative to time zero) (HOP-62): > 100 µM
TGI (HOP-62): > 100 µM
growth inhibition (GI) (HOP-92): Dose-dependent effect
GI50 (HOP-92): 90.6 µM
TGI (HOP-92): > 100 µM
CC50 (HOP-92): > 100 µM
GI50 (ACHN): 5090 nM
TGI (ACHN): > 100 µM
growth inhibition (GI) (ACHN): Dose-dependent effect
CC50 (ACHN): > 100 µM
growth inhibition (GI) (TK-10): Dose-dependent effect
GI50 (TK-10): 7.4 µM
LC50 (TK-10): > 100 µM
TGI (TK-10): > 100 µM
growth inhibition (GI) (Hs-578T): Dose-dependent effect
GI50 [4]: 5.12 µM
TGI [4]: > 100 µM
CC50 [4]: > 100 µM
growth inhibition (GI) (SK-MEL-2): Dose-dependent effect
GI50 (SK-MEL-2): 5.1 µM
LC50 (50% lethal concentration) (SK-MEL-2): > 100 µM
TGI (SK-MEL-2): > 100 µM
growth inhibition (GI) (BT-549): Dose-dependent effect
GI50 (BT-549): 9.34 µM
LC50 (concentration killing 50% of cells) (BT-549): > 100 µM
TGI (BT-549): > 100 µM

CCCSc1nc2ccc3c(c2[nH]1)C(=O)c1ccccc1C3=O
growth inhibition (GI) (M14): Dose-dependent effect
GI50 (M14): > 100 µM
LC50 (M14): > 100 µM
TGI (M14): > 100 µM
growth at 10 µM (CAKI-1 [1]): 45.5%
growth inhibition (GI) (SNB-75): Dose-dependent effect
GI50 (SNB-75): 2.64 µM
LC50 (SNB-75): 98.1 µM
TGI (SNB-75): 6.43 µM
growth inhibition (GI) (UO-31): Dose-dependent effect
GI50 [2]: 2530 nM
LC50 [2]: > 100 µM
TGI [2]: 70.2 µM
growth inhibition (GI) (HOP-62): Dose-dependent effect
GI50 (HOP-62): 1.94 µM
LC50 (concentration killing 50% of cells relative to time zero) (HOP-62): 9.36 µM
TGI (HOP-62): 4.27 µM
growth inhibition (GI) (HOP-92): Dose-dependent effect
GI50 (HOP-92): 15 µM
TGI (HOP-92): > 100 µM
CC50 (HOP-92): > 100 µM
GI50 (ACHN): 2690 nM
TGI (ACHN): 42.8 µM
growth inhibition (GI) (ACHN): Dose-dependent effect
CC50 (ACHN): > 100 µM
growth inhibition (GI) (TK-10): Dose-dependent effect
GI50 (TK-10): 3.25 µM
LC50 (TK-10): > 100 µM
TGI (TK-10): 21.6 µM
growth inhibition (GI) (CAKI-1 [3]): Dose-dependent effect
GI50 (CAKI-1 [3]; CAKI-1, 48 h): 3070 nM
LC50 (CAKI-1 [3]; CAKI-1, 48 h): > 100 µM
TGI (CAKI-1 [3]; CAKI-1, 48 h): > 100 µM
growth inhibition (GI) (Hs-578T): Dose-dependent effect
GI50 [4]: 3.45 µM
TGI [4]: 83 µM
CC50 [4]: > 100 µM
growth inhibition (GI) (SK-MEL-2): Dose-dependent effect
GI50 (SK-MEL-2): 15.9 µM
LC50 (50% lethal concentration) (SK-MEL-2): > 100 µM
TGI (SK-MEL-2): > 100 µM
growth inhibition (GI) (BT-549): Dose-dependent effect
GI50 (BT-549): 33.4 µM
LC50 (concentration killing 50% of cells) (BT-549): > 100 µM
TGI (BT-549): > 100 µM

O=C1c2ccccc2C(=O)c2c1ccc1nc(SCCN3CCCC3)[nH]c21
growth inhibition (GI) (M14): Dose-dependent effect
GI50 (M14): 8.24 µM
LC50 (M14): 47.9 µM
TGI (M14): 21.2 µM
growth inhibition (GI) (SNB-75): Dose-dependent effect
GI50 (SNB-75): 12.3 µM
LC50 (SNB-75): 51.5 µM
TGI (SNB-75): 25.2 µM
growth inhibition (GI) (UO-31): Dose-dependent effect
GI50 [2]: 2080 nM
LC50 [2]: 44.9 µM
TGI [2]: 15.8 µM
growth inhibition (GI) (HOP-62): Dose-dependent effect
GI50 (HOP-62): 18 µM
TGI (HOP-62): 33.2 µM
GI50 (ACHN): 2340 nM
TGI (ACHN): 16.5 µM
growth inhibition (GI) (ACHN): Dose-dependent effect
CC50 (ACHN): 41.1 µM
growth inhibition (GI) (TK-10): Dose-dependent effect
GI50 (TK-10): 4.22 µM
LC50 (TK-10): 46.8 µM
TGI (TK-10): 19.1 µM
growth inhibition (GI) (Hs-578T): Dose-dependent effect
GI50 [4]: 6.24 µM
TGI [4]: 25.8 µM
CC50 [4]: 79.9 µM
growth inhibition (GI) (SK-MEL-2): Dose-dependent effect
GI50 (SK-MEL-2): 17.1 µM
LC50 (50% lethal concentration) (SK-MEL-2): 63.5 µM
TGI (SK-MEL-2): 32.9 µM
growth inhibition (GI) (BT-549): Dose-dependent effect
GI50 (BT-549): 12.5 µM
LC50 (concentration killing 50% of cells) (BT-549): 55.8 µM
TGI (BT-549): 26.4 µM
